From ChEMBL document CHEMBL4715714, “Design, synthesis and biological evaluation of thiosemicarbazones, hydrazinobenzothiazoles and arylhydrazones as anticancer agents with a potential to overcome multidrug resistance” (Eur J Med Chem, 2016)
Calls of active or inactive are those of the source. The rule behind the calls is not given here.

Legend:
[1] = Selectivity ratio of IC50 for human MES-SA cells transfected with mCherry to IC50 for human MES-SA/DX5 cells transfected with mCherry incubated for 72 hrs by fluorescent assay; assay type: functional
KB 3-1 = assay: Cytotoxicity against human KB-3-1 cells assessed as inhibition of cell proliferation incubated for 72 hrs by MTT assay; assay type: functional, cell-based; details: KB 3-1, 72 h
Outline: (§1)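 Cells were seeded (10000/well for A2780, 5000/well for MES-SA/Dx5 and KB-3-1/V1) and left to attach 12 h, then exposed to compound for 72 h. Medium was removed, and MTT (0.83 mg/mL) was added for 1 h at 37 °C. Cells were lysed in DMSO and absorbance read at 540 nm. Signal was corrected for unstained lysate background, normalized to untreated cells, and IC50 taken from a sigmoidal dose-response fit.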

MES-SA/Dx5 [2] = assay: Cytotoxicity against human MES-SA/DX5 cells assessed as inhibition of cell proliferation incubated for 72 hrs by MTT assay; assay type: functional, cell-based; details: MES-SA/Dx5, 72 h; outline: as §1
MES-SA/Dx5 [3] = assay: Cytotoxicity against human MES-SA/DX5 cells incubated for 72 hrs in presence of efflux pump inhibitor, Tariquidar by MTT assay; assay type: functional, cell-based
Outline: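 Run as the 72 h MTT viability readout (12 h attachment, MTT 0.83 mg/mL for 1 h, DMSO lysis, A540), with the P-gp inhibitor Tariquidar at 1 µM co-present. IC50 came from sigmoidal fits of 2 to 4 independent experiments.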

MES-SA [4] = assay: Cytotoxicity against human MES-SA cells transfected with mCherry fluorescent protein assessed as inhibition of cell proliferation incubated for 72 hrs by fluorescent assay; assay type: functional, cell-based
Outline: (§2)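 MES-SA and MES-SA/Dx5 cells were made to stably express mCherry by lentiviral transduction. Cells were seeded at 5000 (96-well) or 2500 (384-well) per well, allowed to attach 24 h, then treated with compound dilutions for 72 h. Viability was read as fluorescence, excitation 585 nm, emission 610 nm.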

KB-V1 [5] = assay: Cytotoxicity against human KB-V1 cells assessed as inhibition of cell proliferation incubated for 72 hrs by MTT assay; assay type: functional, cell-based; details: KB-V1, 72 h; outline: as §1
[6] = (§3) Cytotoxicity against human A2780adr cells assessed as inhibition of cell proliferation incubated for 72 hrs by MTT assay; assay type: functional, cell-based; details: A2780 ADR; outline: as §1
[7] = Selectivity ratio of IC50 for human MES-SA cells to IC50 for human MES-SA/DX5 cells incubated for 72 hrs by MTT assay; assay type: functional
Outline: (§4)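 The selectivity ratio is the IC50 in P-gp-negative parental cells divided by the IC50 in the P-gp-positive resistant partner.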

MES-SA/Dx5 [8] = assay: Cytotoxicity against human MES-SA/DX5 cells transfected with mCherry fluorescent protein incubated for 72 hrs in presence of efflux pump inhibitor, Tariquidar by fluorescence assay; assay type: functional, cell-based
Outline: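 The mCherry-expressing cells (lentiviral) were seeded at 5000 or 2500 per well, attached for 24 h, and exposed 72 h to compounds with Tariquidar coadministered. Live-cell signal was fluorescence at 585 nm excitation and 610 nm emission.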

HFF = assay: Cytotoxicity against human HFF cells by MTT assay
MES-SA [9] = assay: Cytotoxicity against human MES-SA cells assessed as inhibition of cell proliferation incubated for 72 hrs by MTT assay; assay type: functional, cell-based; outline: as §1
MES-SA/Dx5 [10] = assay: Cytotoxicity against human MES-SA/DX5 cells transfected with mCherry fluorescent protein assessed as inhibition of cell proliferation incubated for 72 hrs by fluorescent assay; assay type: functional, cell-based; details: Homo sapiens, MES-SA/Dx5, 72 h; outline: as §2
MES-SA/Dx5 [11] = assay: Reduction in P-gp expression in human MES-SA/DX5 cells at IC20 concentration incubated for 5 days by calcein-AM staining based flow cytometric analysis; assay type: functional, cell-based; details: time 5.0 day
Outline: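 MES-SA/Dx5 cells were grown 5 days with compound at IC20 values calculated from viability assays, then recovered in drug-free medium refreshed every fifth day. At 80% confluency, cells were stained with Calcein AM with or without verapamil, with TO-PRO-3 excluding dead cells, and analysed by flow cytometry for the P-gp-negative fraction.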

A2780 = assay: Cytotoxicity against human A2780 cells assessed as inhibition of cell proliferation incubated for 72 hrs by MTT assay; assay type: functional, cell-based; details: for IC50: A2780, 72 h; outline: as §1
[12] = Selectivity ratio of IC50 for human KB-3-1 cells to IC50 for human KB-V1 cells incubated for 72 hrs by MTT assay; assay type: functional; outline: as §4
KB-V1 [13] = assay: Cytotoxicity against human KB-V1 cells assessed as inhibition of cell proliferation incubated for 72 hrs in presence of efflux pump inhibitor, Tariquidar by MTT assay; assay type: functional, cell-based
[14] = Selectivity ratio of IC50 for human A2780 cells to IC50 for human A2780adr cells incubated for 72 hrs by MTT assay; assay type: functional; outline: as §4
A2780 ADR [15] = assay: Cytotoxicity against human A2780adr cells assessed as inhibition of cell proliferation incubated for 72 hrs in presence of efflux pump inhibitor, Tariquidar by MTT assay; assay type: functional, cell-based
A2780 ADR [16] = assay: as §3; assay type: functional, cell-based; outline: as §1
[17] = Homo sapiens, MES-SA, 72 h, read-out: IC50
[18] = Homo sapiens, MES-SA, 72 h, read-out: pIC50 (converted)

Row | Structure (SMILES) | Ratio IC50 [1] | IC50 (KB 3-1; read-out: IC50) [nM] | IC50 (KB 3-1; read-out: pIC50 (converted)) [nM] | IC50 (MES-SA/Dx5 [2]; read-out: IC50) [nM] | IC50 (MES-SA/Dx5 [2]; read-out: pIC50 (converted)) [nM] | Activity (MES-SA/Dx5 [3]) | IC50 (MES-SA [4]; [17]) [nM] | IC50 (KB-V1 [5]; read-out: IC50) [nM] | IC50 (KB-V1 [5]; read-out: pIC50 (converted)) [nM] | IC50 ([6]; read-out: IC50) [nM] | IC50 ([6]; read-out: pIC50 (converted)) [nM] | Ratio IC50 [7] | Activity (HFF) | IC50 (MES-SA [9]; read-out: IC50) [nM] | IC50 (MES-SA [9]; read-out: pIC50 (converted)) [nM] | IC50 (MES-SA/Dx5 [10]; read-out: IC50) [nM] | IC50 (A2780; read-out: IC50) [nM] | IC50 (A2780; read-out: pIC50 (converted)) [nM] | IC50 (MES-SA [4]; [18]) [nM] | IC50 (MES-SA/Dx5 [10]; read-out: pIC50 (converted)) [nM] | further results
1 | Cc1ccc(NC(=S)N/N=C2\C(=O)Nc3ccccc32)cc1 | 3.1 | 4440 | 4170 | 3270 | 3310 | Active | 11300 | 4000 | 3980 | 8750 | 8910 | 1.87 | Toxic | 5330 | 5130 | 3270 | 9700 | 9550 | – | – | Activity (MES-SA/Dx5 [8]): inactive; inhibition (MES-SA/Dx5 [11]): Active
2 | C/C(=N\NC(=S)Nc1ccc(C)cc1)c1ccccn1 | – | 40.4 | 37.2 | 1.8 | 1.7 | Active | 65 | 36 | 33.1 | 21 | 20.4 | 6.25 | Non-Toxic | 16 | 17 | 29 | 17 | 16.2 | 41.7 | 25.7 | Ratio IC50 [12]: 1.15; Activity (KB-V1 [13]): Active
3 | COc1ccc(NC(=S)N/N=C2\C(=O)Nc3ccccc32)cc1 | 3.17 | 7820 | 7590 | 3590 | 3470 | inactive | 12100 | 3780 | 3980 | 4840 | 4680 | 1.87 | – | 6100 | 6030 | 4150 | 7490 | 7410 | – | – | Ratio IC50 [12]: 2.04; Ratio IC50 [14]: 1.6; Activity (A2780 ADR [15]): inactive; Activity (KB-V1 [13]): inactive; Activity (MES-SA/Dx5 [8]): inactive; inhibition (MES-SA/Dx5 [11]): Active
4 | Cc1ccc(NC(=S)N/N=C/c2ccccn2)cc1 | – | 740 | 724 | 76 | 72.4 | Active | 790 | 920 | 891 | 64 | 63.1 | 4.55 | Non-Toxic | 396 | 363 | 770 | 48 | 47.9 | 759 | 562 | –
5 | C/C(=N\Nc1nc2ccccc2s1)c1ccccn1 | – | 340 | 372 | 14 | 12.3 | Active | 250 | 280 | 295 | 31 | 30.2 | 17.58 | Non-Toxic | 200 | 219 | 100 | 94 | 89.1 | 240 | 83.2 | –
6 | C/C(=N\Nc1nc2ccccc2s1)c1ccccc1O | 1.9 | 14300 | 13800 | 5520 | 5250 | Active | 21600 | 12100 | 11500 | – | 9770 | 1.91 | Toxic | 12500 | 12300 | 11600 | 8740 | 8320 | 21400 | 8910 | Activity (MES-SA/Dx5 [8]): Active
7 | COc1ccc(NC(=S)N/N=C(\C)c2ccccn2)cc1 | 4.54 | 950 | 692 | 14.2 | 14.1 | Active | 250 | 1750 | 1050 | 31 | 28.2 | 22.59 | – | 340 | 339 | 64 | 46 | 45.7 | 229 | 57.5 | Activity (MES-SA/Dx5 [8]): Active
8 | Oc1ccccc1/C=N/Nc1nc2ccccc2s1 | 7.18 | 18100 | 15800 | 10400 | 9550 | Active | 23200 | 11700 | 11700 | 6010 | 5890 | 2.04 | – | 24700 | 23400 | 4550 | 3160 | 3090 | 26900 | 4270 | Activity (MES-SA/Dx5 [8]): inactive
9 | COc1ccc(NC(=S)NNC2=c3ccccc3=NC2=O)cc1 | – | – | – | – | – | – | – | – | – | – | – | – | Toxic | – | – | – | – | – | – | – | –
10 | COc1cc(N/N=C2/C(=O)Nc3ccccc32)ncn1 | – | – | 55000 | – | 129000 | – | – | – | – | – | – | – | – | – | 91200 | – | – | – | – | – | IC50 (MES-SA [4]; mes-sa): Not Active; pIC50 (A2780 ADR [16]): inactive; pIC50 (A2780): inactive
11 | CCc1ccc(/C=N/Nc2cc(OC)ncn2)nc1 | – | 1230 | 1230 | 1110 | – | Active | 2330 | 1570 | 1550 | 630 | 617 | 1.41 | – | 1550 | – | 2110 | 1300 | 1290 | – | – | Ratio IC50 [14]: 2.03; Activity (A2780 ADR [15]): Active
12 | Cc1ccc(NC(=S)N/N=C/c2ccccc2O)cc1 | – | 3360 | 3310 | 5360 | – | – | 1440 | 3690 | 3470 | 6010 | 6030 | – | Toxic | 3970 | – | 1870 | 5150 | 5010 | – | – | –
13 | COc1cc(N/N=C(\C)c2ccccn2)ncn1 | – | 360 | 355 | 95 | – | Active | 260 | 490 | 490 | 27 | 25.7 | 2.62 | Non-Toxic | 260 | – | 220 | 140 | 132 | 339 | 234 | Ratio IC50 [14]: 4.33; Activity (A2780 ADR [15]): Active
14 | COc1ccc(NC(=S)N/N=C2\C(=O)Nc3ccc(OC(F)(F)F)cc32)cc1 | 3.29 | 6560 | 6170 | 2780 | 2570 | inactive | 8140 | 3920 | 3890 | 3770 | 3550 | 2.31 | – | 6140 | 5750 | 2520 | 3390 | 3240 | – | – | Activity (MES-SA/Dx5 [8]): inactive
